Assay results collected from several papers.
Lines come from different studies, so protocols differ.
Target: Discoidin domain-containing receptor 2 (DDR2, Homo sapiens, UniProt Q16832)
Residues used in one study (Q16832 22-855): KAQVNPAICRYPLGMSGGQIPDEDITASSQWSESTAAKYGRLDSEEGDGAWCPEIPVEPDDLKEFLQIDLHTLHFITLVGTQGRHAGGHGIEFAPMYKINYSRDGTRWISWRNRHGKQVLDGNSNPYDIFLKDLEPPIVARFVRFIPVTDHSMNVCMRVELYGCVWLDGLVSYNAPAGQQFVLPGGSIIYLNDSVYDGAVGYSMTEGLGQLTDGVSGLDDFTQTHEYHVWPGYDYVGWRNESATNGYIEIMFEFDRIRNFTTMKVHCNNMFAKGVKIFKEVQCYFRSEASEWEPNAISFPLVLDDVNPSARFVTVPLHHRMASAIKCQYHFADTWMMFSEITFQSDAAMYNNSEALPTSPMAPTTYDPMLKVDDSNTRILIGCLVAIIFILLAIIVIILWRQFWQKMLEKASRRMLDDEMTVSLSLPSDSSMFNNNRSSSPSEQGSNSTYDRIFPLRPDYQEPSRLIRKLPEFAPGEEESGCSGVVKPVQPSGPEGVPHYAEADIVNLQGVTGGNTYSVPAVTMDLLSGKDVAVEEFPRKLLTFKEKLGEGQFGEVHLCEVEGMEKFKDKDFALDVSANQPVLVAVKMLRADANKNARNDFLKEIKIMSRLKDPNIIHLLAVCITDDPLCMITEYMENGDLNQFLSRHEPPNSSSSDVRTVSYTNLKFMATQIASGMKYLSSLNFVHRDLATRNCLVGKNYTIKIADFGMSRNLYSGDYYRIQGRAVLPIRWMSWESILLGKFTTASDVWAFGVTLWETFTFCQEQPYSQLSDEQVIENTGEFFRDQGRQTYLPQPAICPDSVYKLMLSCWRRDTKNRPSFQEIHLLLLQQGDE

O=C(NC[C@@H]1[C@H]2CN(C(=O)OCc3cc(C(F)(F)F)cc(C(F)(F)F)c3)C[C@@H]12)c1ccc2[nH]nnc2c1
remaining binding (cell-free assay; competition with immobilised ligand; 1 µM): 82%

CC(C)(O)[C@H]1CC[C@H](Nc2ccc3ncc(-c4cccc(C(F)(F)F)c4)n3n2)CC1
remaining activity (enzyme activity; inhibitor; 1 µM): 49.5%

Cc1ccc(C(=O)Nc2ccc(CN3CCN(C)CC3)c(C(F)(F)F)c2)cc1C#Cc1cnc2cccnn12
remaining signal (cell-free assay; 23.5 nM): 0.3%

CCN(CC)CCNC(=O)c1c(C)[nH]c(/C=C2\C(=O)Nc3ccc(F)cc32)c1C
remaining activity (enzyme activity; inhibitor; 1 µM): 103%

CC/C(=N\NC(=O)NCc1cccc(O)c1)c1ccc(O)c(C)c1O
inhibition (enzyme activity; inhibitor; 0.1 µM): 0.1%

COc1cc(Cl)c(C(=O)N[C@@H](CN[C@H]2CC[C@@H](N)CC2)Cc2ccc(C#N)cc2)cc1-c1ccc(CN[C@H](C)c2ccc(C)cc2)o1
remaining activity (enzyme activity; inhibitor; 1 µM): 104%

C[C@@H]1CN(c2cc(-c3n[nH]c4ccc(OC5(C)CC5)cc34)ncn2)C[C@H](C)O1
remaining binding (cell-free assay; competition with immobilised ligand; 0.1 µM): 82%

O=C(Nc1cnn(-c2csc(C(=O)NC3COC3)c2)c1)Nc1ccccc1Cl
remaining activity (enzyme activity; inhibitor; 5 µM): 99.8%

CC(C)(C)c1nc(-c2cccc(NS(=O)(=O)c3c(F)cccc3F)c2F)c(-c2ccnc(N)n2)s1
remaining activity (enzyme activity; inhibitor; radiometric; 1 µM): 14%

Cc1c[nH]c2nccc(Oc3c(F)cc(Nc4cc(Cl)nc(N)n4)cc3F)c12
remaining binding (cell-free assay; competition with immobilised ligand; 0.1 µM): 57%

Cc1ccc(Nc2nccc(N(C)c3ccc4c(C)n(C)nc4c3)n2)cc1S(N)(=O)=O
remaining signal (cell-free assay; 0.5 µM): 36.2%

Cc1[nH]c(/C=C2\C(=O)Nc3ccc(F)cc32)c(C)c1C(=O)N[C@H]1CCN(C(=O)N(C)C)C1
remaining activity (enzyme activity; inhibitor; 1 µM): 107%

COc1cc(/C=C/C(=O)CC(=O)/C=C/c2ccc(O)c(OC)c2)ccc1O
activity vs control (enzyme activity; inhibitor; 1 µM): 109%

FC(F)(F)c1ccc2c(c1)nc(-c1cccnc1)n2C1CC1
remaining binding (cell-free assay; competition with immobilised ligand; 1 µM): 100%

CCN(CC)CCNC(=O)c1c(C)[nH]c(/C=C2\C(=O)Nc3ccc(F)cc32)c1C
inhibition (enzyme activity; inhibitor; 0.3 µM): -8%

COc1cc2nccc(Oc3ccc(NC(=O)c4c5n(n(-c6ccc(F)cc6)c4=O)CCCC5)cc3)c2cc1OC
inhibition (enzyme activity; inhibitor; 0.1 µM): 20%

Cc1cc(NC(=O)c2cccc3cc(-c4cccc5[nH]nc(N)c45)ccc23)ccc1F
activity vs control (enzyme activity; inhibitor; 0.1 µM): 60%

CCC(=O)N[C@H]1CC[C@@H](C(=O)N(C)c2ccc(-c3nc4ccccc4o3)cc2)C1
remaining binding (cell-free assay; competition with immobilised ligand; 1 µM): 100%

N#CCCc1ccc2c(c1)-c1[nH]c3ccc([N+](=O)[O-])cc3c1CC(=O)N2
remaining signal (cell-free assay; 0.5 µM): 105%

CS(=O)(=O)c1cc(C2(NC(=O)c3cncc4c3cnn4-c3ccc(F)cc3)CC2)ccn1
remaining binding (cell-free assay; competition with immobilised ligand; 1 µM): 100%

CNC(=O)c1cc2c(Oc3ccc(NC(=O)C4(C(=O)Nc5ccc(F)cc5)CC4)cc3)ccnc2cc1OC
inhibition (enzyme activity; inhibitor; radiometric; 1 µM): 104%

CNC(=O)c1cc(Oc2ccc(NC(=O)Nc3ccc(Cl)c(C(F)(F)F)c3)cc2)ccn1
inhibition (enzyme activity; inhibitor; 10 µM): 111%

O=C1Nc2ccc(Cl)cc2C1=Cc1cc(Cl)c(O)c(Cl)c1
remaining signal (cell-free assay; 0.5 µM): 85.8%

CN(C)c1ncnc(-c2ccc3nc(Nc4cc(CN5CCN(C(=O)CC(F)(F)F)CC5)ccn4)[nH]c3c2)c1Cl
remaining binding (cell-free assay; competition with immobilised ligand; 1 µM): 71%
